Assay results as given in ChEMBL document CHEMBL1156750 (Bioorg Med Chem Lett, 2009).
Activity calls are given as the source filed them. No cut-off for these calls is given here.

Assays:
[1] = biological target: Adrenergic receptor alpha-2 (Rattus norvegicus) (UniProt P22086+P19328+P22909); assay: Inhibition of rat alpha-2 adrenergic receptor at 10 uM
[2] = biological target: Muscarinic acetylcholine receptor (Rattus norvegicus) (UniProt P08482+P08483+P08485+P08911+P10980); assay: Inhibition of rat muscarinic receptor at 10 uM
[3] = tested on: Rattus norvegicus; assay: Anticoagulant activity against […] Sprague-Dawley rat carotid artery thrombosis assessed as decreasing thrombosis weight at 10 mg/kg, po; format: functional; design: scale not given: the % may be the effect or the level left
Method in brief: (§1)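 Rat carotid artery thrombosis: vehicle (PEG-400) or compound given by 1 mL/kg gavage at 0 min (5, 10, 15, 30 mg/kg; n = 5, 6, 6, 4; vehicle n = 8), with aspirin 10 mg/kg iv 15 min before FeCl2. Rats anesthetized at 30 min. 50% FeCl2 applied topically at 60 min for 10 min. Thrombus weight taken 1 h later. ANOVA with Dunnett's test.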

[4] = biological target: Trypsin (Homo sapiens, UniProt P07477+P07478+P35030); assay: Inhibition of human trypsin; format: protein assay
[5] = biological target: Progesterone receptor (Homo sapiens) (UniProt P06401); assay: Inhibition of human PR at 10 uM
[6] = organism: Homo sapiens; assay: Inhibition of human sst receptor at 10 uM
[7] = tested on: Rattus norvegicus; assay: Anticoagulant activity against Sprague-Dawley rat arterial thrombosis model induced by topical application of Fecl2; format: functional; details: Rattus norvegicus, Sprague-Dawley, oral; method in brief: as §1
[8] = tested on: Rattus norvegicus; assay: Anticoagulant activity against Sprague-Dawley rat carotid artery thrombosis induced by FeCl2 in aspirin-treated rats assessed as decreasing thrombosis weight at 15 mg/kg, po; design: scale not given: the % may be the effect or the level left
[9] = organism: Rattus norvegicus; assay: Inhibition of rat Opiate receptor at 10 uM
[10] = biological target: Adrenergic receptor alpha-1 (Rattus norvegicus) (UniProt P15823+P23944+P43140); assay: Inhibition of rat alpha-1 adrenergic receptor at 10 uM
[11] = biological target: Estrogen receptor (Homo sapiens) (UniProt P03372); assay: Inhibition of human ERalpha at 10 uM
[12] = biological target: Cholecystokinin receptor type A (Homo sapiens) (UniProt P32238); assay: Inhibition of human CCKA receptor at 10 uM
[13] = biological target: Beta-1 adrenergic receptor (Homo sapiens) (UniProt P08588); assay: Inhibition of human beta-1 adrenergic receptor at 10 uM
[14] = biological target: Beta-2 adrenergic receptor (Homo sapiens) (UniProt P07550); assay: Inhibition of human beta-2 adrenergic receptor at 10 uM
[15] = organism: Rattus norvegicus; assay: Inhibition of rat chloride channel at 10 uM
[16] = tested on: Plasma; assay: Anticoagulant activity in human plasma assessed as concentration required to double the prothrombin based clotting time after 30 seconds; format: functional
Method in brief: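 Human plasma prothrombin-based clotting time; value is the inhibitor concentration that doubles the clotting time, averaged from two independent determinations.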

[17] = biological target: Sodium-dependent noradrenaline transporter (Homo sapiens) (UniProt P23975); assay: Inhibition of human NE transporter at 10 uM
[18] = organism: Rattus norvegicus; assay: Inhibition of rat choline transporter at 10 uM
[19] = biological target: D(2) dopamine receptor (Homo sapiens) (UniProt P14416); assay: Inhibition of human dopamine D2S receptor at 10 uM
[20] = Inhibition of sodium channel
[21] = biological target: 5-hydroxytryptamine receptor 2B (Homo sapiens) (UniProt P41595); assay: Inhibition of human 5-HT2B receptor at 10 uM
[22] = biological target: Glucocorticoid receptor (Homo sapiens) (UniProt P04150); assay: Inhibition of human GR at 10 uM
[23] = biological target: D(1A) dopamine receptor (Homo sapiens) (UniProt P21728); assay: Inhibition of human dopamine D1 receptor at 10 uM
[24] = biological target: Sodium-dependent dopamine transporter (Rattus norvegicus) (UniProt P23977); assay: Inhibition of rat DA transporter at 10 uM
[25] = organism: Rattus norvegicus; assay: Inhibition of rat Kainate receptor at 10 uM
[26] = tested on: Rattus norvegicus; assay: Anticoagulant activity in Fecl2-induced Sprague-Dawley rat vena cava thrombosis model assessed as inhibition of thrombus weight at 15 mg/kg, po; format: functional
Method in brief: (§2)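 Rat vena cava thrombosis: vehicle (PEG-400) or compound at 5, 10, 15, 30 mg/kg (n = 5 per group) given by 1 mL/kg gavage at 0 min. Rats anesthetized at 30 min. 15% FeCl2 applied topically to the vena cava at 60 min for 2 min. Thrombus weight determined 1 h after FeCl2.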

[27] = tested on: Rattus norvegicus; assay: Anticoagulant activity in Fecl2-induced po dosed Sprague-Dawley rat vena cava thrombosis model assessed as inhibition of thrombus weight; format: functional; method in brief: as §2
[28] = organism: Rattus norvegicus; assay: Inhibition of rat AMPA receptor at 10 uM
[29] = biological target: Adenosine receptor A1 (Homo sapiens) (UniProt P30542); assay: Inhibition of human A1 receptor at 10 uM
[30] = biological target: Glutamate NMDA receptor (Rattus norvegicus) (UniProt P35439+Q00959+Q00960+Q00961+Q62645+Q8VHN2+Q9R1M7); assay: Inhibition of rat NMDA receptor at 10 uM; format: protein-complex assay
[31] = biological target: 5-hydroxytryptamine receptor 1A (Homo sapiens) (UniProt P08908); assay: Inhibition of human 5-HT1A receptor at 10 uM
[32] = biological target: Histamine H1 receptor (Cavia porcellus) (UniProt P31389); assay: Inhibition of guinea pig H1 receptor
[33] = tested on: Plasma; assay: Anticoagulant activity in Sprague-Dawley rat plasma assessed as concentration required to double the prothrombin based clotting at 30 mg/kg, id; format: functional; details: route intraduodenal
[34] = tested on: Rattus norvegicus; assay: Anticoagulant activity against Sprague-Dawley rat carotid artery thrombosis induced by FeCl2 in aspirin-treated rats assessed as decreasing thrombosis weight at 30 mg/kg, po; design: scale not given: the % may be the effect or the level left
[35] = organism: Rattus norvegicus; assay: Inhibition of rat GABA transporter at 10 uM
[36] = biological target: Histamine H2 receptor (Cavia porcellus) (UniProt P47747); assay: Inhibition of guinea pig H2 receptor at 10 uM
[37] = organism: Rattus norvegicus; assay: Inhibition of rat sodium channel site2 at 10 uM
[38] = organism: Rattus norvegicus; assay: Inhibition of rat 5-HT receptor at 10 uM
[39] = Inhibition of human Tryptase

5-hydroxytryptamine receptor 2B (Homo sapiens), sequence (P41595 whole entry): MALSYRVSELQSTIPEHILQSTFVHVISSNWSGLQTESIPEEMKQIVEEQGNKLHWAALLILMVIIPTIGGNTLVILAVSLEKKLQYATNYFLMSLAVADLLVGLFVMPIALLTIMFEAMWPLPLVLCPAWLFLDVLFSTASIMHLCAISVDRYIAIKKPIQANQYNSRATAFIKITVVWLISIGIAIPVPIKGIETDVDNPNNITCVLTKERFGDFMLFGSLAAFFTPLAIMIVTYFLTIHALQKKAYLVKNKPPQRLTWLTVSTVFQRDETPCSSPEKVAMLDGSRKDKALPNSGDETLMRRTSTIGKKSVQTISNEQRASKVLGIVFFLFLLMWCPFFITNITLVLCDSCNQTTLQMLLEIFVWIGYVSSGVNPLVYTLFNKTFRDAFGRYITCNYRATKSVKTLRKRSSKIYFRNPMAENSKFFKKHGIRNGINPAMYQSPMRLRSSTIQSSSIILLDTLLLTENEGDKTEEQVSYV
Sodium-dependent noradrenaline transporter (Homo sapiens), sequence (P23975 whole entry): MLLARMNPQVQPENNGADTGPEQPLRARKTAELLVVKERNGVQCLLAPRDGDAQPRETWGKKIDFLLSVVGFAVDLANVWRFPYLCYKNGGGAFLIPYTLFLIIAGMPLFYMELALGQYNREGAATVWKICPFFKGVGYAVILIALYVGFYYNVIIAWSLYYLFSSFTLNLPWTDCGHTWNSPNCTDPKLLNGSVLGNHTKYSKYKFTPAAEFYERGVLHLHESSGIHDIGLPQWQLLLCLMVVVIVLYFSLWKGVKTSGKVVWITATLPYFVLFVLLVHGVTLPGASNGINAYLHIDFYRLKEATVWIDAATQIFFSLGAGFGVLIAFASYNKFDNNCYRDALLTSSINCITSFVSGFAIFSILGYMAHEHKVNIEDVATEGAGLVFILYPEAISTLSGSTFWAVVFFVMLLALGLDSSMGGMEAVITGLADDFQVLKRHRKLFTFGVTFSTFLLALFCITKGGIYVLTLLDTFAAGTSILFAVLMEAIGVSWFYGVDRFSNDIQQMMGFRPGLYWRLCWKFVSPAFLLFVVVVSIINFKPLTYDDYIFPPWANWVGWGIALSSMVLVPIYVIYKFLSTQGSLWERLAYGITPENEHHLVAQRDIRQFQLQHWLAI
D(1A) dopamine receptor (Homo sapiens), sequence (P21728 whole entry): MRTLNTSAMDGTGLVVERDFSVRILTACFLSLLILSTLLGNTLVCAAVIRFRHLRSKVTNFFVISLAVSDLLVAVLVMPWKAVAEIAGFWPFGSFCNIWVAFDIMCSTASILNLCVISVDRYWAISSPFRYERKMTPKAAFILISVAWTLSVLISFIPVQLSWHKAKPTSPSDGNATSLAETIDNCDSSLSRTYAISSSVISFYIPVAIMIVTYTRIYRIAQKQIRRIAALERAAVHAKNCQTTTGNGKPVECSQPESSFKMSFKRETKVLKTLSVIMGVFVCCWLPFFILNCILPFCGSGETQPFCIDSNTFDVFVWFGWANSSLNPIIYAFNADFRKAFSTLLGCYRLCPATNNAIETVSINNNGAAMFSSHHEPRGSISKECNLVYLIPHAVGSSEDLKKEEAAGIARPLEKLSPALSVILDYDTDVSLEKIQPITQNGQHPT
5-hydroxytryptamine receptor 1A (Homo sapiens), sequence (P08908 whole entry): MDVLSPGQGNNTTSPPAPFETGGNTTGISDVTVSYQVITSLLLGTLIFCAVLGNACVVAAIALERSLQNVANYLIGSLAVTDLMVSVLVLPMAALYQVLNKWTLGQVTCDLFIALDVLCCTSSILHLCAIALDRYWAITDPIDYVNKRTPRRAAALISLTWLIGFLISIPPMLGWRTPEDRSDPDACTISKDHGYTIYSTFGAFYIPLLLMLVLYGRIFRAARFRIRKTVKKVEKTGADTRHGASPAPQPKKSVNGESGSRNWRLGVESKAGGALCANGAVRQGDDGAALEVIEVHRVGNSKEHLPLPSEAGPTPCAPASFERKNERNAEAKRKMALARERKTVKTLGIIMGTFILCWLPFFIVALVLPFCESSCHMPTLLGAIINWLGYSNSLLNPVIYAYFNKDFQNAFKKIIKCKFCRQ
Histamine H2 receptor (Cavia porcellus), sequence (P47747 whole entry): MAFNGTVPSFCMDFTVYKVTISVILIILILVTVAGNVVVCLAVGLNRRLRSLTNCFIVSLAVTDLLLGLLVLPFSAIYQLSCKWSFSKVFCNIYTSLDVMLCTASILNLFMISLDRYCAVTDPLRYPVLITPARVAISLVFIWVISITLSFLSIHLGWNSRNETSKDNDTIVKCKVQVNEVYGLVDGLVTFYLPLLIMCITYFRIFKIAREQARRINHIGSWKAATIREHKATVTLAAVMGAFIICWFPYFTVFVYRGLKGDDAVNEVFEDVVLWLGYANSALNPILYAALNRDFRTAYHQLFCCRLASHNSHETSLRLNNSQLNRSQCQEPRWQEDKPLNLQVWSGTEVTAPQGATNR
Cholecystokinin receptor type A (Homo sapiens), sequence (P32238 whole entry): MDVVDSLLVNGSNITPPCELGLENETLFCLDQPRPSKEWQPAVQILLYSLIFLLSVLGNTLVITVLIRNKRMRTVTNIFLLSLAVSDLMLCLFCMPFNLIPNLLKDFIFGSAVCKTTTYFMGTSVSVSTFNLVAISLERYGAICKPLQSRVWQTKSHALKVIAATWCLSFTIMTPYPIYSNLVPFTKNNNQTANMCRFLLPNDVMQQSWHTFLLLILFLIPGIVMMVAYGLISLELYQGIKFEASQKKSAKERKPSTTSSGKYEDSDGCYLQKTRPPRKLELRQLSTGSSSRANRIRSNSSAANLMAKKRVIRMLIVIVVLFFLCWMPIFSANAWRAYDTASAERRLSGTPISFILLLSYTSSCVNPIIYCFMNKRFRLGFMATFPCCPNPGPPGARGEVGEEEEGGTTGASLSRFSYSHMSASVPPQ
D(2) dopamine receptor (Homo sapiens), sequence (P14416 whole entry): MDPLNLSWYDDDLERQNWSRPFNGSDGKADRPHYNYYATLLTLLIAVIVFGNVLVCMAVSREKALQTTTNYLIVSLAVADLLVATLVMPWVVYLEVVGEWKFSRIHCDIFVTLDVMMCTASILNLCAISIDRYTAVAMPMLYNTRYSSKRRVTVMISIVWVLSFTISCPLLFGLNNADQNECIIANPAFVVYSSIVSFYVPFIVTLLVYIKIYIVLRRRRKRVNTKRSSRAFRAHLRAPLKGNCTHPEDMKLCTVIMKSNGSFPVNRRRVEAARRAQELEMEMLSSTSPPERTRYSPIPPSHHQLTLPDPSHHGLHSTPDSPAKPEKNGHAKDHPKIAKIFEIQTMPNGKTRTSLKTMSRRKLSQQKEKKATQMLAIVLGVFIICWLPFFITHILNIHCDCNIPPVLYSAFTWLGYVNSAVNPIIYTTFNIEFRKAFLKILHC
Sodium-dependent dopamine transporter (Rattus norvegicus), sequence (P23977 whole entry): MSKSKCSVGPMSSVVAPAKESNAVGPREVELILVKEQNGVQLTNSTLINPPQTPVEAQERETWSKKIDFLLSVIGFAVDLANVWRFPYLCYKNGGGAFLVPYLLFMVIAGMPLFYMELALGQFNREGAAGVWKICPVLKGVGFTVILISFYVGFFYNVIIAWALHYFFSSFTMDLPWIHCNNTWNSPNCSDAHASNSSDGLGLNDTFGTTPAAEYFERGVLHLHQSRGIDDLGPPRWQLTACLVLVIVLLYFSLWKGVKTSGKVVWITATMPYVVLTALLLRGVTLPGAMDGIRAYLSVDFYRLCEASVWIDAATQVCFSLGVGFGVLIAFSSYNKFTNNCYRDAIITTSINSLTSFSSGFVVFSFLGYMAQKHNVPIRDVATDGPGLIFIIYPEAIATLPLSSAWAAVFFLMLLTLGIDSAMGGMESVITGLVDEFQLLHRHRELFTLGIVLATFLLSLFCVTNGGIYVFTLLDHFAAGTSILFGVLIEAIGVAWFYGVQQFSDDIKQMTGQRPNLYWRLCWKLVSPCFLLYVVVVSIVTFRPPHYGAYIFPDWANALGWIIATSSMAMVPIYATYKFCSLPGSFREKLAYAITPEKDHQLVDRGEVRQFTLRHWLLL
Glucocorticoid receptor (Homo sapiens), sequence (P04150 whole entry): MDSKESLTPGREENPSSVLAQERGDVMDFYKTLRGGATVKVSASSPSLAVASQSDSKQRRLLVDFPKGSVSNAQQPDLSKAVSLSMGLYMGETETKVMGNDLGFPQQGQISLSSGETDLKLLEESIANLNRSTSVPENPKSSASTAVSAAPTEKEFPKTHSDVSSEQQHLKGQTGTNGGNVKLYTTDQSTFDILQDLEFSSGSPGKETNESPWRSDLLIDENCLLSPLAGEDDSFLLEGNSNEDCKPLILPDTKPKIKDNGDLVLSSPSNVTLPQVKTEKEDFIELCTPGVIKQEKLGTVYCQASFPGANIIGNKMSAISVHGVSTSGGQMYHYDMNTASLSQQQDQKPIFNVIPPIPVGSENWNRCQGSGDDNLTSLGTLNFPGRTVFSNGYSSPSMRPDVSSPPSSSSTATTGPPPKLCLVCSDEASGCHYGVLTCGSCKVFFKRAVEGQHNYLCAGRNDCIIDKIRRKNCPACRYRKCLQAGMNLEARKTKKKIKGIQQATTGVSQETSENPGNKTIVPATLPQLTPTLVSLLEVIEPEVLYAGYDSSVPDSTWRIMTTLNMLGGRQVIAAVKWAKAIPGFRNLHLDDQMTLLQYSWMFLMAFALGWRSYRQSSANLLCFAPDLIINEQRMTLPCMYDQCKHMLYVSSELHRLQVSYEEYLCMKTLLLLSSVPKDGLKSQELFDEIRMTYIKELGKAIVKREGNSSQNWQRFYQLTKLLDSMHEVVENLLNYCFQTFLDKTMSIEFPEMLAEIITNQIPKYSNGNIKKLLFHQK
Adenosine receptor A1 (Homo sapiens), sequence (P30542 whole entry): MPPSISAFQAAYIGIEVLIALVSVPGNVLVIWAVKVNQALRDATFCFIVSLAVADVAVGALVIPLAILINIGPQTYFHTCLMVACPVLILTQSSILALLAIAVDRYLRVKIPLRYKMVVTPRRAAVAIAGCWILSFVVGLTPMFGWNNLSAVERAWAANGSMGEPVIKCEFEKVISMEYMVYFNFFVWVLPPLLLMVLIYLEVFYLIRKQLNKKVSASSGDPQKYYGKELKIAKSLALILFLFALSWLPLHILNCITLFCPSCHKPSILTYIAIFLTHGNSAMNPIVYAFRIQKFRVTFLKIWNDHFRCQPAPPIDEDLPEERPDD

Cc1cc2cc(N/C(=N\C(=O)c3ccc(C(=O)N(C)C)nc3)N[C@H]3CCCCN(CC(=O)N4CCCC4)C3=O)ccc2o1
Activity [1]: inactive
Activity [2]: inactive
Activity [3]: 36%
Ki [4]: > 10 µM
Activity [5]: inactive
Activity [6]: inactive
ED50 [7]: 10 mg/kg
Activity [8]: 31%
Activity [9]: inactive
Activity [10]: inactive
Activity [11]: inactive
Activity [12]: inactive
Activity [13]: inactive
Activity [14]: inactive
Activity [15]: inactive
Activity [16]: 2.5 µM
Activity [17]: inactive
Activity [18]: inactive
Activity [19]: inactive
Activity [20]: inactive
Activity [21]: inactive
Activity [22]: inactive
Activity [23]: inactive
Activity [24]: inactive
Activity [25]: inactive
inhibition in vivo at 15 mg/kg [26]: 90%
ED50 [27]: 2 mg/kg
Activity [28]: inactive
Activity [29]: inactive
Activity [30]: inactive
Activity [31]: inactive
Activity [32]: inactive
Activity [33]: 3.6 µM
Activity [34]: 54%
Activity [35]: inactive
Activity [36]: inactive
Activity [37]: inactive
Activity [38]: inactive
Ki [39]: > 30 µM
